ChEMBL document CHEMBL5058577, “EUbOPEN Chemogenomics Library 2 (Multiplex)” (2022)

Tested on: U2OS
Assay: Multiplex assay against U2OS
Type: toxicity, cell-based
Conditions: human
Procedure, shortened: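 Values for tubulin, mitochondrial-mass and membrane-permeability phenotypes are per cents of cells with healthy nuclei. These cells were identified by CellPathfinder machine-learning gating of live cells that had been stained at seeding with Hoechst33342, BioTracker Green Microtubule Cytoskeleton Dye, MitoTracker Red and Annexin V Alexa Fluor 680 and imaged on a CQ1 microscope at 37°C and 5% CO2 after compound addition. The gating first set Hoechst high-intensity objects apart from normal cells, then split normal cells into healthy, pyknosed or fragmented nuclei, and pyknosed cells into mitotic or apoptotic.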

[1] = 12 h, 1 µM, compound concentration 1 uM, replicate 1
[2] = 12 h, 1 µM, compound concentration 1 uM, replicate 2
[3] = 12 h, 10 µM, compound concentration 10 uM, replicate 1
[4] = 12 h, 10 µM, compound concentration 10 uM, replicate 2
[5] = 24 h, 1 µM, compound concentration 1 uM, replicate 1
[6] = 24 h, 1 µM, compound concentration 1 uM, replicate 2
[7] = 24 h, 10 µM, compound concentration 10 uM, replicate 1
[8] = 24 h, 10 µM, compound concentration 10 uM, replicate 2
[9] = 48 h, 1 µM, compound concentration 1 uM, replicate 1
[10] = 48 h, 1 µM, compound concentration 1 uM, replicate 2
[11] = 48 h, 10 µM, compound concentration 10 uM, replicate 1
[12] = 48 h, 10 µM, compound concentration 10 uM, replicate 2

CN1CCC(C(=O)c2cccc(NC(=O)c3c(F)cc(F)cc3F)n2)CC1
Population Apoptotic (%) [1]: 90% | Population Fragmented Nuclei (%) [1]: 20% | Population Healthy Nuclei (%) [1]: 70% | Population Hoechst High Intensity Objects (%) [1]: 2% | Population Membrane Permeable-Phenotype (%) [1]: 8% | Population Mitochondria Different-Phenotype (%) [1]: 3% | Population Mitotic Cells (%) [1]: 10% | Population Normal (%) [1]: 97% | Population Pyknosed Nuclei (%) [1]: 9% | Population Tubulin-Different-Phenotype (%) [1]: 5% | Total Cell Count [1]: 218 | Population Apoptotic (%) [2]: 57% | Population Healthy Nuclei (%) [2]: 71% | Population Hoechst High Intensity Objects (%) [2]: 1% | Population Membrane Permeable-Phenotype (%) [2]: 9% | Population Mitochondria Different-Phenotype (%) [2]: 11% | Population Mitotic Cells (%) [2]: 42% | Population Normal (%) [2]: 98% | Population Pyknosed Nuclei (%) [2]: 7% | Population Tubulin-Different-Phenotype (%) [2]: 6% | Total Cell Count [2]: 89 | Population Apoptotic (%) [3]: 65% | Population Fragmented Nuclei (%) [3]: 27% | Population Healthy Nuclei (%) [3]: 63% | Population Hoechst High Intensity Objects (%) [3]: 1% | Population Membrane Permeable-Phenotype (%) [3]: 14% | Population Mitochondria Different-Phenotype (%) [3]: 13% | Population Mitotic Cells (%) [3]: 34% | Population Normal (%) [3]: 98% | Population Pyknosed Nuclei (%) [3]: 9% | Population Tubulin-Different-Phenotype (%) [3]: 12% | Total Cell Count [3]: 270 | Population Apoptotic (%) [4]: 64% | Population Fragmented Nuclei (%) [4]: 14% | Population Healthy Nuclei (%) [4]: 68% | Population Membrane Permeable-Phenotype (%) [4]: 15% | Population Mitochondria Different-Phenotype (%) [4]: 18% | Population Mitotic Cells (%) [4]: 35% | Population Pyknosed Nuclei (%) [4]: 16% | Population Tubulin-Different-Phenotype (%) [4]: 15% | Total Cell Count [4]: 103 | Population Apoptotic (%) [5]: 85% | Population Fragmented Nuclei (%) [5]: 22% | Population Healthy Nuclei (%) [5]: 67% | Population Hoechst High Intensity Objects (%) [5]: 2% | Population Membrane Permeable-Phenotype (%) [5]: 4% | Population Mitochondria Different-Phenotype (%) [5]: 3% | Population Mitotic Cells (%) [5]: 14% | Population Normal (%) [5]: 97% | Population Pyknosed Nuclei (%) [5]: 9% | Population Tubulin-Different-Phenotype (%) [5]: 3% | Total Cell Count [5]: 284 | Population Apoptotic (%) [6]: 72% | Population Fragmented Nuclei (%) [6]: 18% | Population Healthy Nuclei (%) [6]: 71% | Population Hoechst High Intensity Objects (%) [6]: 0% | Population Membrane Permeable-Phenotype (%) [6]: 6% | Population Mitochondria Different-Phenotype (%) [6]: 10% | Population Mitotic Cells (%) [6]: 27% | Population Normal (%) [6]: 99% | Population Tubulin-Different-Phenotype (%) [6]: 0% | Total Cell Count [6]: 113 | Population Apoptotic (%) [7]: 82% | Population Fragmented Nuclei (%) [7]: 21% | Population Healthy Nuclei (%) [7]: 68% | Population Hoechst High Intensity Objects (%) [7]: 2% | Population Membrane Permeable-Phenotype (%) [7]: 8% | Population Mitochondria Different-Phenotype (%) [7]: 9% | Population Mitotic Cells (%) [7]: 17% | Population Normal (%) [7]: 97% | Population Pyknosed Nuclei (%) [7]: 9% | Population Tubulin-Different-Phenotype (%) [7]: 5% | Total Cell Count [7]: 298 | Population Apoptotic (%) [8]: 66% | Population Fragmented Nuclei (%) [8]: 15% | Population Hoechst High Intensity Objects (%) [8]: 5% | Population Membrane Permeable-Phenotype (%) [8]: 10% | Population Mitochondria Different-Phenotype (%) [8]: 15% | Population Mitotic Cells (%) [8]: 33% | Population Normal (%) [8]: 94% | Population Pyknosed Nuclei (%) [8]: 15% | Population Tubulin-Different-Phenotype (%) [8]: 10% | Total Cell Count [8]: 126 | Population Apoptotic (%) [9]: 100% | Population Fragmented Nuclei (%) [9]: 17% | Population Healthy Nuclei (%) [9]: 70% | Population Hoechst High Intensity Objects (%) [9]: 2% | Population Membrane Permeable-Phenotype (%) [9]: 4% | Population Mitochondria Different-Phenotype (%) [9]: 1% | Population Mitotic Cells (%) [9]: 0% | Population Normal (%) [9]: 97% | Population Pyknosed Nuclei (%) [9]: 11% | Population Tubulin-Different-Phenotype (%) [9]: 2% | Total Cell Count [9]: 394 | Population Apoptotic (%) [10]: 89% | Population Fragmented Nuclei (%) [10]: 29% | Population Healthy Nuclei (%) [10]: 57% | Population Hoechst High Intensity Objects (%) [10]: 5% | Population Membrane Permeable-Phenotype (%) [10]: 12% | Population Mitochondria Different-Phenotype (%) [10]: 8% | Population Mitotic Cells (%) [10]: 10% | Population Normal (%) [10]: 94% | Population Pyknosed Nuclei (%) [10]: 13% | Population Tubulin-Different-Phenotype (%) [10]: 4% | Total Cell Count [10]: 149 | Population Apoptotic (%) [11]: 85% | Population Fragmented Nuclei (%) [11]: 18% | Population Healthy Nuclei (%) [11]: 69% | Population Hoechst High Intensity Objects (%) [11]: 3% | Population Membrane Permeable-Phenotype (%) [11]: 8% | Population Mitochondria Different-Phenotype (%) [11]: 3% | Population Mitotic Cells (%) [11]: 14% | Population Normal (%) [11]: 96% | Population Pyknosed Nuclei (%) [11]: 12% | Population Tubulin-Different-Phenotype (%) [11]: 3% | Total Cell Count [11]: 398 | Population Fragmented Nuclei (%) [12]: 15% | Population Membrane Permeable-Phenotype (%) [12]: 16% | Population Mitochondria Different-Phenotype (%) [12]: 10% | Population Pyknosed Nuclei (%) [12]: 14% | Population Tubulin-Different-Phenotype (%) [12]: 8% | Total Cell Count [12]: 189

Cc1cc(=O)n(C)c2cc(N3C(=O)CC[C@H](NS(=O)(=O)CC(C)C)[C@H]3c3ccc(Cl)cc3)ccc12
Population Apoptotic (%) [1]: 87% | Population Fragmented Nuclei (%) [1]: 24% | Population Healthy Nuclei (%) [1]: 66% | Population Hoechst High Intensity Objects (%) [1]: 3% | Population Membrane Permeable-Phenotype (%) [1]: 3% | Population Mitochondria Different-Phenotype (%) [1]: 1% | Population Mitotic Cells (%) [1]: 12% | Population Normal (%) [1]: 96% | Population Pyknosed Nuclei (%) [1]: 9% | Population Tubulin-Different-Phenotype (%) [1]: 1% | Total Cell Count [1]: 263 | Population Apoptotic (%) [2]: 63% | Population Fragmented Nuclei (%) [2]: 21% | Population Healthy Nuclei (%) [2]: 68% | Population Hoechst High Intensity Objects (%) [2]: 1% | Population Membrane Permeable-Phenotype (%) [2]: 2% | Population Mitochondria Different-Phenotype (%) [2]: 2% | Population Mitotic Cells (%) [2]: 36% | Population Normal (%) [2]: 98% | Population Pyknosed Nuclei (%) [2]: 10% | Total Cell Count [2]: 110 | Population Apoptotic (%) [3]: 57% | Population Fragmented Nuclei (%) [3]: 21% | Population Healthy Nuclei (%) [3]: 55% | Population Hoechst High Intensity Objects (%) [3]: 5% | Population Membrane Permeable-Phenotype (%) [3]: 63% | Population Mitochondria Different-Phenotype (%) [3]: 44% | Population Mitotic Cells (%) [3]: 42% | Population Normal (%) [3]: 94% | Population Pyknosed Nuclei (%) [3]: 23% | Population Tubulin-Different-Phenotype (%) [3]: 65% | Total Cell Count [3]: 240 | Population Fragmented Nuclei (%) [4]: 16% | Population Healthy Nuclei (%) [4]: 60% | Population Hoechst High Intensity Objects (%) [4]: 3% | Population Membrane Permeable-Phenotype (%) [4]: 35% | Population Mitochondria Different-Phenotype (%) [4]: 68% | Population Normal (%) [4]: 96% | Population Tubulin-Different-Phenotype (%) [4]: 60% | Total Cell Count [4]: 83 | Population Apoptotic (%) [5]: 74% | Population Fragmented Nuclei (%) [5]: 20% | Population Healthy Nuclei (%) [5]: 68% | Population Hoechst High Intensity Objects (%) [5]: 3% | Population Membrane Permeable-Phenotype (%) [5]: 6% | Population Mitochondria Different-Phenotype (%) [5]: 3% | Population Mitotic Cells (%) [5]: 25% | Population Normal (%) [5]: 96% | Population Pyknosed Nuclei (%) [5]: 11% | Population Tubulin-Different-Phenotype (%) [5]: 4% | Total Cell Count [5]: 322 | Population Apoptotic (%) [6]: 82% | Population Fragmented Nuclei (%) [6]: 18% | Population Healthy Nuclei (%) [6]: 69% | Population Hoechst High Intensity Objects (%) [6]: 1% | Population Membrane Permeable-Phenotype (%) [6]: 9% | Population Mitochondria Different-Phenotype (%) [6]: 2% | Population Mitotic Cells (%) [6]: 17% | Population Normal (%) [6]: 98% | Population Tubulin-Different-Phenotype (%) [6]: 6% | Total Cell Count [6]: 146 | Population Apoptotic (%) [7]: 71% | Population Fragmented Nuclei (%) [7]: 20% | Population Healthy Nuclei (%) [7]: 56% | Population Hoechst High Intensity Objects (%) [7]: 5% | Population Membrane Permeable-Phenotype (%) [7]: 25% | Population Mitochondria Different-Phenotype (%) [7]: 40% | Population Mitotic Cells (%) [7]: 28% | Population Normal (%) [7]: 94% | Population Pyknosed Nuclei (%) [7]: 23% | Population Tubulin-Different-Phenotype (%) [7]: 28% | Total Cell Count [7]: 262 | Population Apoptotic (%) [8]: 81% | Population Fragmented Nuclei (%) [8]: 26% | Population Healthy Nuclei (%) [8]: 62% | Population Hoechst High Intensity Objects (%) [8]: 2% | Population Membrane Permeable-Phenotype (%) [8]: 36% | Population Mitochondria Different-Phenotype (%) [8]: 59% | Population Mitotic Cells (%) [8]: 18% | Population Normal (%) [8]: 97% | Population Pyknosed Nuclei (%) [8]: 10% | Population Tubulin-Different-Phenotype (%) [8]: 50% | Total Cell Count [8]: 108 | Population Apoptotic (%) [9]: 77% | Population Fragmented Nuclei (%) [9]: 14% | Population Healthy Nuclei (%) [9]: 73% | Population Hoechst High Intensity Objects (%) [9]: 1% | Population Membrane Permeable-Phenotype (%) [9]: 4% | Population Mitochondria Different-Phenotype (%) [9]: 3% | Population Mitotic Cells (%) [9]: 22% | Population Normal (%) [9]: 98% | Population Pyknosed Nuclei (%) [9]: 11% | Population Tubulin-Different-Phenotype (%) [9]: 2% | Total Cell Count [9]: 508 | Population Apoptotic (%) [10]: 95% | Population Fragmented Nuclei (%) [10]: 15% | Population Membrane Permeable-Phenotype (%) [10]: 6% | Population Mitochondria Different-Phenotype (%) [10]: 5% | Population Mitotic Cells (%) [10]: 5% | Population Pyknosed Nuclei (%) [10]: 10% | Population Tubulin-Different-Phenotype (%) [10]: 4% | Total Cell Count [10]: 199 | Population Apoptotic (%) [11]: 84% | Population Fragmented Nuclei (%) [11]: 25% | Population Healthy Nuclei (%) [11]: 51% | Population Hoechst High Intensity Objects (%) [11]: 6% | Population Membrane Permeable-Phenotype (%) [11]: 15% | Population Mitochondria Different-Phenotype (%) [11]: 15% | Population Mitotic Cells (%) [11]: 15% | Population Normal (%) [11]: 93% | Population Pyknosed Nuclei (%) [11]: 22% | Population Tubulin-Different-Phenotype (%) [11]: 10% | Total Cell Count [11]: 331 | Population Apoptotic (%) [12]: 71% | Population Fragmented Nuclei (%) [12]: 21% | Population Healthy Nuclei (%) [12]: 60% | Population Hoechst High Intensity Objects (%) [12]: 5% | Population Membrane Permeable-Phenotype (%) [12]: 30% | Population Mitochondria Different-Phenotype (%) [12]: 35% | Population Mitotic Cells (%) [12]: 28% | Population Normal (%) [12]: 94% | Population Pyknosed Nuclei (%) [12]: 18% | Population Tubulin-Different-Phenotype (%) [12]: 23% | Total Cell Count [12]: 120
